Experimental data reported in ChEMBL document CHEMBL4052823, “Extra Sugar on Vancomycin: New Analogues for Combating Multidrug-Resistant Staphylococcus aureus and Vancomycin-Resistant Enterococci” (J Med Chem, 2018).
Values after ≈ are worked out from the molar mass of the structure shown.

Experiments:
Staphylococcus aureus [1] = assay: Antibacterial activity against vancomycin/methicillin-susceptible Staphylococcus aureus Newman […] after 24 hrs by broth microdilution method; format: functional
Method in brief: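 Broth microdilution in cation-adjusted Mueller-Hinton II broth. […] Each well received ~10^5 CFU of exponential-phase bacteria and was incubated at 37 °C for 24 h. MIC was taken as the lowest concentration giving complete growth inhibition, interpreted per CLSI.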

Staphylococcus aureus [2] = assay: Antibacterial activity against healthcare-associated methicillin-resistant/vancomycin-intermediate Staphylococcus aureus Mu50 after 24 hrs by broth microdilution method; format: functional; conditions: Mu50, 24 h
Method in brief: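 Broth microdilution in cation-adjusted Mueller-Hinton II broth. DMSO stocks were diluted in broth and twofold serially from 128 to 0.0625 μg/mL or lower. Each well was inoculated with ~10^5 CFU of exponential-phase bacteria and incubated at 37 °C for 24 h. MIC was the lowest concentration giving complete growth inhibition, read per CLSI. Growth controls contained broth plus DMSO.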

Compound	MIC90 (Staphylococcus aureus [1]) [µg/mL]	MIC90 (Staphylococcus aureus [2]) [µg/mL]
C#Cc1ccc(CN[C@@]2(C)C[C@H](O[C@H]3[C@H](Oc4c5cc6cc4Oc4ccc(cc4Cl)[C@@H](O)[C@@H](NC(=O)[C@@H](CC(C)C)NC)C(=O)N[C@@H](CC(N)=O)C(=O)N[C@H]6C(=O)N[C@H]4C(=O)N[C@H](C(=O)N[C@H](C(=O)O)c6cc(O)c(CN[C@H]7C(O)O[C@H](CO)[C@H](O)[C@@H]7O)c(O)c6-c6cc4ccc6O)[C@H](O)c4ccc(c(Cl)c4)O5)O[C@H](CO)[C@@H](O)[C@@H]3O)O[C@@H](C)[C@H]2O)cc1 (stereo partly specified)	2 (≈ 1.14 µM)	8 (≈ 4.56 µM)
CCCCCCCCCCNCCN[C@@]1(C)C[C@H](O[C@H]2[C@H](Oc3c4cc5cc3Oc3ccc(cc3Cl)[C@@H](O)[C@@H](NC(=O)[C@@H](CC(C)C)NC)C(=O)N[C@@H](CC(N)=O)C(=O)N[C@H]5C(=O)N[C@H]3C(=O)N[C@H](C(=O)N[C@H](C(=O)O)c5cc(O)c(CNCCO[C@@H]6O[C@H](CO)[C@@H](O)[C@H](O)[C@H]6NC(C)=O)c(O)c5-c5cc3ccc5O)[C@H](O)c3ccc(c(Cl)c3)O4)O[C@H](CO)[C@@H](O)[C@@H]2O)O[C@@H](C)[C@H]1O	1 (≈ 0.524 µM)	4 (≈ 2.1 µM)
CCc1ccc(CN[C@@]2(C)C[C@H](O[C@H]3[C@H](Oc4c5cc6cc4Oc4ccc(cc4Cl)[C@@H](O)[C@@H](NC(=O)[C@@H](CC(C)C)NC)C(=O)N[C@@H](CC(N)=O)C(=O)N[C@H]6C(=O)N[C@H]4C(=O)N[C@H](C(=O)N[C@H](C(=O)O)c6cc(O)c(CNCCO)c(O)c6-c6cc4ccc6O)[C@H](O)c4ccc(c(Cl)c4)O5)O[C@H](CO)[C@@H](O)[C@@H]3O)O[C@@H](C)[C@H]2O)cc1	2 (≈ 1.22 µM)	4 (≈ 2.44 µM)
CN[C@H](CC(C)C)C(=O)N[C@H]1C(=O)N[C@@H](CC(N)=O)C(=O)N[C@H]2C(=O)N[C@H]3C(=O)N[C@H](C(=O)N[C@H](C(=O)O)c4cc(O)c(CNCCCNC(=O)[C@H](O)[C@@H](O)[C@H](O)[C@H](O)CO)c(O)c4-c4cc3ccc4O)[C@H](O)c3ccc(c(Cl)c3)Oc3cc2cc(c3O[C@@H]2O[C@H](CO)[C@@H](O)[C@H](O)[C@H]2O[C@H]2C[C@](C)(NCc3ccc(C#C[Si](C)(C)C)cc3)[C@H](O)[C@H](C)O2)Oc2ccc(cc2Cl)[C@H]1O	1 (≈ 0.526 µM)	2 (≈ 1.05 µM)
CN[C@H](CC(C)C)C(=O)N[C@H]1C(=O)N[C@@H](CC(N)=O)C(=O)N[C@H]2C(=O)N[C@H]3C(=O)N[C@H](C(=O)N[C@H](C(=O)O)c4cc(O)c(CNCCCNC(=O)[C@H](O)[C@@H](O)[C@H](O[C@@H]5O[C@H](CO)[C@H](O)[C@H](O)[C@H]5O)[C@H](O)CO)c(O)c4-c4cc3ccc4O)[C@H](O)c3ccc(c(Cl)c3)Oc3cc2cc(c3O[C@@H]2O[C@H](CO)[C@@H](O)[C@H](O)[C@H]2O[C@H]2C[C@](C)(NCc3ccc(-c4ccc(Cl)cc4)cc3)[C@H](O)[C@H](C)O2)Oc2ccc(cc2Cl)[C@H]1O	0.25 (≈ 0.12 µM)	0.5 (≈ 0.241 µM)
CCCCCCCCCCN[C@@]1(C)C[C@H](O[C@H]2[C@H](Oc3c4cc5cc3Oc3ccc(cc3Cl)[C@@H](O)[C@@H](NC(=O)[C@@H](CC(C)C)NC)C(=O)N[C@@H](CC(N)=O)C(=O)N[C@H]5C(=O)N[C@H]3C(=O)N[C@H](C(=O)N[C@H](C(=O)O)c5cc(O)c(CNCCCNC(=O)[C@H](O)[C@@H](O)[C@H](O)[C@H](O)CO)c(O)c5-c5cc3ccc5O)[C@H](O)c3ccc(c(Cl)c3)O4)O[C@H](CO)[C@@H](O)[C@@H]2O)O[C@@H](C)[C@H]1O	0.12 (≈ 0.0647 µM)	0.5 (≈ 0.27 µM)
CN[C@H](CC(C)C)C(=O)N[C@H]1C(=O)N[C@@H](CC(N)=O)C(=O)N[C@H]2C(=O)N[C@H]3C(=O)N[C@H](C(=O)N[C@H](C(=O)O)c4cc(O)c(CNCCCNC(=O)[C@H](O)[C@@H](O)[C@H](O)[C@H](O)CO)c(O)c4-c4cc3ccc4O)[C@H](O)c3ccc(c(Cl)c3)Oc3cc2cc(c3O[C@@H]2O[C@H](CO)[C@@H](O)[C@H](O)[C@H]2O[C@H]2C[C@](C)(NCc3ccc4c(c3)OCC4)[C@H](O)[C@H](C)O2)Oc2ccc(cc2Cl)[C@H]1O	4 (≈ 2.17 µM)	8 (≈ 4.33 µM)
CCCCCCCCCCNCCN[C@@]1(C)C[C@H](O[C@H]2[C@H](Oc3c4cc5cc3Oc3ccc(cc3Cl)[C@@H](O)[C@@H](NC(=O)[C@@H](CC(C)C)NC)C(=O)N[C@@H](CC(N)=O)C(=O)N[C@H]5C(=O)N[C@H]3C(=O)N[C@H](C(=O)N[C@H](C(=O)O)c5cc(O)c(CNCCO[C@@H]6O[C@H](CO)[C@H](O)[C@H](O)[C@H]6O)c(O)c5-c5cc3ccc5O)[C@H](O)c3ccc(c(Cl)c3)O4)O[C@H](CO)[C@@H](O)[C@@H]2O)O[C@@H](C)[C@H]1O	0.5 (≈ 0.268 µM)	2 (≈ 1.07 µM)
